Consider 26 compounds from ChEMBL document CHEMBL4396954, “A click chemistry approach for the synthesis of cyclic ureido tethered coumarinyl and 1-aza coumarinyl 1,2,3-triazoles as inhibitors of Mycobacterium tuberculosis H37Rv and their in silico studies” (Bioorg Med Chem, 2019).

In general, IC50 refers to the concentration that inhibits the measured activity by half. By MIC is commonly meant the lowest concentration that inhibits growth of the organism. Higher therefore signals a less susceptible organism.

In series [1] the test system is HEK293. The series is described as follows: Cytotoxicity against HEK293 cells assessed as cell viability incubated for 48 hrs by MTT assay. The following applies: Homo sapiens, HEK293, 48 h. The class given is cell-based. In outline: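 HEK293 cells seeded in 96-well plates and held overnight at 37 °C, 5% CO2, 95% humidity. Cells were treated with 500, 250, 125, 62.5, 31.25 and 15.625 (units not given) for 48 h, washed twice with phosphate buffer, then given MTT (5 mg/mL stock) for 4 h at 37 °C. Formazan was dissolved in DMSO and absorbance read at 570 nm.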
A general note: Tetrazolium dyes change colour on reduction, which living cells bring about.

The subject of series [2] is Mycobacterium tuberculosis. Briefly: Antitubercular activity against Mycobacterium tuberculosis H37Rv incubated for 5 days by microplate alamar blue assay. The class given is functional. The following applies: 120 h. In a few lines:
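M. tuberculosis H37Rv grown with compound in microplate Alamar Blue assay; plates sealed and incubated at 37 °C for five days. A 1:1 mix of Alamar Blue reagent and 10% Tween 80 was then added, followed by another 24 h. Blue was scored as no growth and pink as growth. MIC was the lowest concentration preventing blue-to-pink change.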
On the technique in general: Alamar Blue is a resazurin reagent that responds to reducing activity.

The nature of series [3]: Chemical stability of compound in DMF at 5 x 10^-5 M incubated for 72 hrs by spectrometric analysis. Type of series: physicochemical. The conditions noted are these: 50 µM. In a few lines:
(§1)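 Compound stock prepared in DMF, then diluted with DMF or with buffers of pH 6–8 to 5 × 10⁻⁵ M. Samples were kept at room temperature. UV absorption and fluorescence emission spectra were recorded and their patterns compared over 24 h and 72 h.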

Series [4] in a line: Chemical stability of compound in pH 6 to 8 buffer at 5 x 10^-5 M incubated for 72 hrs by spectrometric analysis. The following applies: pH 6, 72 h, 50 µM. The class given is physicochemical. In a few lines:
as §1

Series [5] in a line: Chemical stability of compound in pH 6 to 8 buffer at 5 x 10^-5 M incubated for 24 hrs by spectrometric analysis. Type of series: physicochemical. The conditions noted are these: pH 6, 24 h, 50 µM. In a few lines: as §1
The nature of series [6]: Chemical stability of compound in DMF at 5 x 10^-5 M incubated for 24 hrs by spectrometric analysis. The class given is physicochemical. The following applies: 50 µM. In a few lines:
as §1

Converted amounts (≈) assume the structure as drawn.

Regarding `Cc1cccc2c(Cn3cc(Cn4c(C)cc(=O)n(Cc5cn(Cc6cc(=O)[nH]c7c(C)cccc67)nn5)c4=O)nn3)cc(=O)[nH]c12`, the IC50 in series [1] was 1.15 mM. In series [2], the minimum inhibitory concentration (MIC) was 79.3 µM (≈ 50 µg/mL).
With `Cc1cccc2c(Cn3cc(Cn4c(=O)n(Cc5cn(Cc6cc(=O)[nH]c7c(C)cccc67)nn5)c5ccccc54)nn3)cc(=O)[nH]c12`, the IC50 in series [1] was 4.34 mM. In series [2], this compound yielded an MIC of 2.5 µM (≈ 1.6 µg/mL). Besides, the Stability result in series [3] is recorded as “Unstable”; in series [4] it was “Unstable”; in series [5], “Stable”; in series [6], “Stable”.
In series [2], `Cc1cc(C)c2c(Cn3cc(Cn4cnc5c4c(=O)n(C)c(=O)n5C)nn3)cc(=O)oc2c1` had a minimum inhibitory concentration (MIC) of 111 µM (≈ 49.7 µg/mL).
Consider `O=c1cc(Cn2cc(Cn3c(=O)n(Cc4cn(Cc5cc(=O)[nH]c6cc(Cl)ccc56)nn4)c4ccccc43)nn2)c2ccc(Cl)cc2[nH]1`, for which the IC50 in series [1] came to 4.57 mM. Besides, the MIC in series [2] amounted to 2.35 µM (≈ 1.6 µg/mL). For the same compound, the Stability entry in series [3] is given as “Unstable”; in series [4], “Unstable”; in series [5], “Stable”; in series [6] it was “Stable”.
In the case of `O=c1cc(Cn2cc(Cn3c(=O)n(Cc4cn(Cc5cc(=O)oc6ccc7ccccc7c56)nn4)c4ccccc43)nn2)c2c(ccc3ccccc32)o1`, the concentration for half-maximal inhibition (IC50) in series [1] came out at 1.13 mM. The same compound showed an MIC in series [2] of 8.76 µM (≈ 6.24 µg/mL). In addition, the Stability result is recorded as “Unstable” in series [3], “Unstable” in series [4], “Stable” in series [5] and “Stable” in series [6].
As for `Cc1cccc2c(Cn3cc(Cn4cnc5c4c(=O)n(C)c(=O)n5C)nn3)cc(=O)[nH]c12`, in series [1], the concentration for half-maximal inhibition (IC50) is 5.04 mM. In series [2], this compound registered an MIC of 116 µM (≈ 50 µg/mL).
On to `O=c1cc(Cn2cc(Cn3c(=O)n(Cc4cn(Cc5cc(=O)oc6c5ccc5ccccc56)nn4)c4ccccc43)nn2)c2ccc3ccccc3c2o1`, for which the concentration for half-maximal inhibition (IC50) in series [1] is 3.13 mM. Besides, the minimal inhibitory concentration (MIC) in series [2] stood at 2.34 µM (≈ 1.67 µg/mL). For the same compound, the Stability result in series [3] is “Unstable”; in series [4] it was “Unstable”; in series [5] it was “Stable”; in series [6] it was “Stable”.
Take `COc1ccc2oc(=O)cc(Cn3cc(Cn4c(=O)n(Cc5cn(Cc6cc(=O)oc7ccc(OC)cc67)nn5)c5ccccc54)nn3)c2c1`: in series [1], the IC50 was 4.12 mM. The compound further had an MIC in series [2] of 4.64 µM (≈ 3.12 µg/mL). Also, the Stability result is listed as “Unstable” in series [3], “Unstable” in series [4], “Stable” in series [5] and “Stable” in series [6].
Take `CC(C)c1ccc2oc(=O)cc(Cn3cc(Cn4c(=O)n(Cc5cn(Cc6cc(=O)oc7ccc(C(C)C)cc67)nn5)c5ccccc54)nn3)c2c1`: the 50% inhibitory concentration (IC50) in series [1] worked out at 3.2 mM. For the same compound, the minimal inhibitory concentration (MIC) in series [2] was 2.49 µM (≈ 1.73 µg/mL). Also, the Stability result in series [3] was “Unstable”; in series [4], “Unstable”; in series [5], “Stable”; in series [6], “Stable”.
For `Cc1ccc2oc(=O)cc(Cn3cc(Cn4c(C)cc(=O)n(Cc5cn(Cc6cc(=O)oc7ccc(C)cc67)nn5)c4=O)nn3)c2c1`, the half-maximal inhibitory concentration (IC50) in series [1] was 1.28 mM. Further, in series [2], the MIC was 79.1 µM (≈ 50 µg/mL).
`Cc1cc(C)c2c(Cn3cc(Cn4c(=O)n(Cc5cn(Cc6cc(=O)oc7cc(C)cc(C)c67)nn5)c5ccccc54)nn3)cc(=O)oc2c1`: in series [1], the half-maximal inhibitory concentration (IC50) turned out to be 0.943 mM. In series [2], this compound yielded an MIC of 2.39 µM (≈ 1.6 µg/mL). For the same compound, the Stability entry in series [3] is “Unstable”; in series [4], “Unstable”; in series [5], “Stable”; in series [6], “Stable”.
Consider `O=c1cc(Cn2cc(Cn3c(=O)n(Cc4cn(Cc5cc(=O)[nH]c6ccc(Cl)cc56)nn4)c4ccccc43)nn2)c2cc(Cl)ccc2[nH]1`, for which the IC50 in series [1] came out at 12.3 mM. The same compound returned a minimum inhibitory concentration (MIC) in series [2] of 2.35 µM (≈ 1.6 µg/mL). In addition, the Stability entry in series [3] is reported as “Unstable”; in series [4], “Unstable”; in series [5], “Stable”; in series [6], “Stable”.
`Cc1cc(C)c2c(Cn3cc(Cn4c(C)cc(=O)n(Cc5cn(Cc6cc(=O)oc7cc(C)cc(C)c67)nn5)c4=O)nn3)cc(=O)oc2c1` displayed a minimum inhibitory concentration (MIC) in series [2] of 75.7 µM (≈ 50 µg/mL).
On to `COc1ccc2oc(=O)cc(Cn3cc(Cn4cnc5c4c(=O)n(C)c(=O)n5C)nn3)c2c1`, for which the half-maximal inhibitory concentration (IC50) in series [1] is 1.38 mM. This compound also yielded an MIC in series [2] of 55.6 µM (≈ 25 µg/mL).
In the case of `Cc1ccc2c(Cn3cc(Cn4c(C)cc(=O)n(Cc5cn(Cc6cc(=O)oc7cc(C)ccc67)nn5)c4=O)nn3)cc(=O)oc2c1`, in series [2], 79.1 µM (≈ 50 µg/mL) was the least that counted as inhibitory (MIC).
For `Cc1ccc2c(Cn3cc(Cn4c(=O)n(Cc5cn(Cc6cc(=O)oc7c(C)c(C)ccc67)nn5)c5ccccc54)nn3)cc(=O)oc2c1C`, the concentration for half-maximal inhibition (IC50) in series [1] came to 3.43 mM. In series [2], the MIC is 2.39 µM (≈ 1.6 µg/mL). Further, the Stability result in series [3] was “Unstable”; in series [4] it was “Unstable”; in series [5] it was “Stable”; in series [6] it was “Stable”.
Consider `Cc1ccc2oc(=O)cc(Cn3cc(Cn4cnc5c4c(=O)n(C)c(=O)n5C)nn3)c2c1`, for which the concentration for half-maximal inhibition (IC50) in series [1] turned out to be 1.11 mM. The compound further showed a minimal inhibitory concentration (MIC) in series [2] of 115 µM (≈ 50 µg/mL).
On to `O=c1cc(Cn2cc(Cn3c(=O)n(Cc4cn(Cc5cc(=O)oc6ccc(Cl)cc56)nn4)c4ccccc43)nn2)c2cc(Cl)ccc2o1`, for which the MIC in series [2] was determined as 18.3 µM (≈ 12.5 µg/mL). In addition, the Stability result in series [3] is “Unstable”; in series [4], “Unstable”; in series [5], “Stable”; in series [6], “Stable”.
For `O=c1cc(Cn2cc(Cn3c(=O)n(Cc4cn(Cc5cc(=O)[nH]c6ccccc56)nn4)c4ccccc43)nn2)c2ccccc2[nH]1`, the MIC in series [2] turned out to be 10.2 µM (≈ 6.25 µg/mL). The Stability entry is listed as “Unstable” in series [3], “Unstable” in series [4], “Stable” in series [5] and “Stable” in series [6].
On to `COc1ccc2oc(=O)cc(Cn3cc(Cn4c(C)cc(=O)n(Cc5cn(Cc6cc(=O)oc7ccc(OC)cc67)nn5)c4=O)nn3)c2c1`, for which the 50% inhibitory concentration (IC50) in series [1] is 1.52 mM. The compound also gave an MIC in series [2] of 75.2 µM (≈ 50 µg/mL).
As to `Cc1ccc2oc(=O)cc(Cn3cc(Cn4c(=O)n(Cc5cn(Cc6cc(=O)oc7ccc(C)cc67)nn5)c5ccccc54)nn3)c2c1`, the IC50 in series [1] was 3.58 mM. This compound also came in with an MIC in series [2] of 2.49 µM (≈ 1.6 µg/mL). For the same compound, the Stability result in series [3] is reported as “Unstable”; in series [4], “Unstable”; in series [5] it was “Stable”; in series [6] it was “Stable”.
In the case of `Cc1ccc2c(Cn3cc(Cn4c(=O)n(Cc5cn(Cc6cc(=O)oc7cc(C)ccc67)nn5)c5ccccc54)nn3)cc(=O)oc2c1`, in series [1], the IC50 came to 3.52 mM. Further, the MIC in series [2] was 2.49 µM (≈ 1.6 µg/mL). For the same compound, the Stability result was “Unstable” in series [3], “Unstable” in series [4], “Stable” in series [5] and “Stable” in series [6].
In the case of `COc1ccc2c(Cn3cc(Cn4c(=O)n(Cc5cn(Cc6cc(=O)oc7cc(OC)ccc67)nn5)c5ccccc54)nn3)cc(=O)oc2c1`, the IC50 in series [1] was 4.62 mM. In series [2], this compound displayed an MIC of 2.37 µM (≈ 1.59 µg/mL). For the same compound, the Stability entry in series [3] is reported as “Unstable”; in series [4], “Unstable”; in series [5] it was “Stable”; in series [6] it was “Stable”.
With `O=C(O)c1cn(C2CC2)c2cc(N3CCNCC3)c(F)cc2c1=O` [CIPROFLOXACIN], in series [2], inhibition of growth (MIC) required 9.43 µM (≈ 3.12 µg/mL).
Still for that read-out and setting: the value for `NC(=O)c1cnccn1` [PYRAZINAMIDE] was 25.4 µM (≈ 3.12 µg/mL).
Same read-out and setting: under `CN[C@@H]1[C@H](O[C@H]2[C@H](O[C@H]3[C@H](O)[C@@H](O)[C@H](N=C(N)N)[C@@H](O)[C@@H]3N=C(N)N)O[C@@H](C)[C@]2(O)C=O)O[C@@H](CO)[C@H](O)[C@H]1O` [STREPTOMYCIN] stands 10.7 µM (≈ 6.25 µg/mL).
